These results are taken from PubChem BioAssay AID602152 (Broad Institute, 2011).

Each structure is given as a SMILES string. Activity calls are given as the source filed them.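 The calls were made as follows: active = efflux reduced below the neutral control level, like a known efflux blocker; inactive = efflux raised or left unchanged.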

The test is described as follows: free cholesterol release via mSR-BI to HDL – ldlA[mSR-BI] cells, [3H]cholesterol, dry powder, mechanism study for SR-BI HDL uptake inhibitor project, dose response (AID 602152). Particulars: [3H]cholesterol efflux to HDL, LSC; at 25 µM (top of the series). In a few lines: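 Assay system: ldlA[mSR-BI] cells, mouse SR-BI expressing; Reagent: HDL, 100 µg/mL; Times: 2-day label, 24 h equilibration, 1 h compound, 2 h efflux; Measured by: liquid scintillation counting of 3H in medium and cells.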

Regarding `C[C@H](C(=O)NC1CCCC1)N(C(=O)Cn1nnc(-c2ccc3c(c2)OCO3)n1)C1CCCCC1`, the efflux, percent of neutral control was 6.75% (active).

`COCC(=O)N1CCc2cc(-c3csc(NC(=O)c4cc(OC)cc(OC)c4)n3)ccc21`: the efflux, percent of neutral control was 9.23% (active).
